In ChEMBL document CHEMBL1126114, “A novel orally active inhibitor of IL-1 generation: synthesis and structure-activity relationships of 3-(4-hydroxy-1-naphthalenyl)-2-propenoic acid derivatives” (J Med Chem, 1992):
Where “and” joins values, the source holds several entries; their conditions need not be identical. Equal entries are not always repeated.

Key:
Rattus norvegicus [1] = test: Inhibitory activity against PGE-2 on CMC-LPS air-pouch model at 12.5 mg/Kg by oral administration; format: functional
Procedure, shortened: (§1)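 Rat CMC-LPS air pouch (air, 2% CMC-Na, then LPS 5 ng). Oral dosing in 0.5% methyl cellulose 2 h before LPS. PGE2 in the exudate supernatant collected 4 h after LPS, measured by radioimmunoassay.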

Rattus norvegicus [2] = test: % inhibition against arthritis on adjuvant-untreated paw in rats at 50 mg/Kg by oral administration; format: functional
Procedure, shortened: (§2)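 Adjuvant arthritis in rats; drug given orally once daily from the first day of adjuvant treatment. Swelling of the adjuvant-untreated paw measured by plethysmometer on day 15 after adjuvant; % inhibition versus control. Mean ± SEM of 6–10 animals; significance versus control.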

Rattus norvegicus [3] = test: Inhibitory activity against Granuloma on CMC-LPS air-pouch model at 50 mg/Kg by oral administration; format: functional
Procedure, shortened: (§3)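 Rat CMC-LPS air pouch (air, 2% CMC-Na, then LPS 5 ng). Oral dosing in 0.5% methyl cellulose 2 h before LPS. Granuloma wet weight determined 5 days after LPS; % inhibition versus control, with an LPS-free group included.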

Rattus norvegicus [4] = test: The compound was tested for Granuloma generation on CMC-LPS air-pouch model at 12.5 mg/Kg by oral administration; format: functional; procedure, shortened: as §3
Rattus norvegicus [5] = test: In vivo percent inhibition of IL-1 generation in rat CMC-LPS air pouch model at 100 uM concentration (local administration); format: functional
Procedure, shortened: (§4)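 Rat air pouch: 10 mL air s.c. into the dorsum, 2% CMC-Na in saline 24 h later, then LPS 5 ng 24 h after CMC. Compound given locally in 5% EtOH-RPMI with 30% autologous serum, 100 μM final in exudate, at 30 min before and just before LPS. Exudate IL-1 (extra- plus intracellular) read by LAF at 4 h. n=5; % inhibition ± SEM.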

Rattus norvegicus [6] = test: Inhibitory activity against PGE-2 on CMC-LPS air-pouch model at 25 mg/Kg by oral administration; format: functional; procedure, shortened: as §1
Rattus norvegicus [7] = test: Inhibitory activity against PGE-2 on CMC-LPS air-pouch model at 50 mg/Kg by oral administration; format: functional; procedure, shortened: as §1
Rattus norvegicus [8] = test: The compound was tested for Granuloma generation on CMC-LPS air-pouch model at 100 mg/Kg by oral administration; format: functional; procedure, shortened: as §3
Rattus norvegicus [9] = test: Activity against arthritis on adjuvant-untreated paw in rats at 25 mg/Kg by oral administration; format: functional; procedure, shortened: as §2
Rattus norvegicus [10] = test: Inhibitory activity against PGE-2 on CMC-LPS air-pouch model at 100 mg/Kg by oral administration; format: functional; procedure, shortened: as §1
Rattus norvegicus [11] = test: Activity against arthritis on adjuvant-untreated paw in rats at 100 mg/Kg by oral administration; format: functional; procedure, shortened: as §2
Rattus norvegicus [12] = test: Inhibitory activity against IL-1 on CMC-LPS air-pouch model at 25 mg/Kg by oral administration; format: functional
Procedure, shortened: (§5)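 Rat CMC-LPS air pouch: air s.c., 2% CMC-Na 24 h later, LPS 5 ng 24 h after that. Compound given orally in 0.5% methyl cellulose 2 h before LPS. Exudate collected at 4 h; IL-1 (extra- plus intracellular) read by LAF assay against a recombinant human IL-1α curve.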

Rattus norvegicus [13] = test: The compound was tested for IL-1 generation on CMC-LPS air-pouch model at 12.5 mg/Kg by oral administration; format: functional, organism-based
Procedure, shortened: (§6)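 Rats got 10 mL subcutaneous dorsal air, then 6 mL sterile 2% (w/v) CMC-Na in saline into the pouch 24 h later, then 5 ng LPS in 0.5 mL saline 24 h after that. Compound given orally as a suspension in 0.5% methyl cellulose 2 h before LPS. Exudate collected 4 h after LPS. Extra- plus intracellular IL-1 measured by LAF assay against a human recombinant IL-1α curve. Percent inhibition versus control; five rats per group.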

Rattus norvegicus [14] = test: Activity against arthritis on adjuvant-untreated paw in rats at 12.5 mg/Kg by oral administration; format: functional; procedure, shortened: as §2
Rattus norvegicus [15] = test: Inhibitory activity against IL-1 on CMC-LPS air-pouch model at 12.5 mg/Kg by oral administration; format: functional; procedure, shortened: as §5
Rattus norvegicus [16] = test: Inhibitory activity against IL-1 on CMC-LPS air-pouch model at 200 mg/Kg by oral administration; format: functional; procedure, shortened: as §5
Rattus norvegicus [17] = test: The compound was tested for PGE-2 generation on CMC-LPS air-pouch model at 25 mg/Kg by oral administration; format: functional, organism-based
Procedure, shortened: (§7)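 Rat dorsal air pouch: CMC-Na (2% w/v, 6 mL) injected 24 h after the air, LPS (5 ng) 24 h after that. Oral dosing as a suspension in 0.5% methyl cellulose 2 h before LPS. Exudate sampled 4 h post-LPS; PGE2 in the exudate supernatant measured by radioimmunoassay. Percent inhibition versus control; five animals per group.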

Rattus norvegicus [18] = test: Inhibitory activity against Granuloma on CMC-LPS air-pouch model at 200 mg/Kg by oral administration; format: functional; procedure, shortened: as §3
Rattus norvegicus [19] = test: The compound was tested for PGE-2 generation on CMC-LPS air-pouch model at 100 mg/Kg by oral administration; format: functional, organism-based; procedure, shortened: as §7
Rattus norvegicus [20] = test: The compound was tested for IL-1 generation on CMC-LPS air-pouch model at 25 mg/Kg by oral administration; format: functional, organism-based; procedure, shortened: as §6
Rattus norvegicus [21] = test: Inhibitory activity against IL-1 on CMC-LPS air-pouch model at 50 mg/Kg by oral administration; format: functional; procedure, shortened: as §5
Rattus norvegicus [22] = test: The compound was tested for Granuloma generation on CMC-LPS air-pouch model at 200 mg/Kg by oral administration; format: functional; procedure, shortened: as §3
Rattus norvegicus [23] = test: % inhibition against arthritis on adjuvant-untreated paw in rats at 25 mg/Kg by oral administration; format: functional; procedure, shortened: as §2
Rattus norvegicus [24] = test: % inhibition against arthritis on adjuvant-untreated paw in rats at 12.5 mg/Kg by oral administration; format: functional; procedure, shortened: as §2
Rattus norvegicus [25] = test: The compound was tested for Granuloma generation on CMC-LPS air-pouch model at 25 mg/Kg by oral administration; format: functional; procedure, shortened: as §3
Rattus norvegicus [26] = test: Activity against arthritis on adjuvant-untreated paw in rats at 50 mg/Kg by oral administration; format: functional; procedure, shortened: as §2
Rattus norvegicus [27] = test: The compound was tested for Granuloma generation on CMC-LPS air-pouch model at 50 mg/Kg by oral administration; format: functional; procedure, shortened: as §3
Rattus norvegicus [28] = test: Inhibitory activity against Granuloma on CMC-LPS air-pouch model at 100 mg/Kg by oral administration; format: functional; procedure, shortened: as §3
Rattus norvegicus [29] = test: % inhibition against arthritis on adjuvant-untreated paw in rats at 100 mg/Kg by oral administration; format: functional; procedure, shortened: as §2
Rattus norvegicus [30] = test: The compound was tested for PGE-2 generation on CMC-LPS air-pouch model at 50 mg/Kg by oral administration; format: functional, organism-based; procedure, shortened: as §7
Rattus norvegicus [31] = test: Inhibitory activity against PGE-2 on CMC-LPS air-pouch model at 200 mg/Kg by oral administration; format: functional; procedure, shortened: as §1
Rattus norvegicus [32] = test: Compound was evaluated in vivo for the percent inhibition of IL-1 generation in rat CMC-LPS air pouch model at 50 mg/Kg concentration (oral administration); format: functional; procedure, shortened: as §5
Rattus norvegicus [33] = test: Inhibitory activity against IL-1 on CMC-LPS air-pouch model at 100 mg/Kg by oral administration; format: functional; procedure, shortened: as §5
Rattus norvegicus [34] = test: The compound was tested for PGE-2 generation on CMC-LPS air-pouch model at 200 mg/Kg by oral administration; format: functional, organism-based; procedure, shortened: as §7
Rattus norvegicus [35] = test: Inhibitory activity against Granuloma on CMC-LPS air-pouch model at 25 mg/Kg by oral administration; format: functional; procedure, shortened: as §3
Rattus norvegicus [36] = test: Inhibitory activity against Granuloma on CMC-LPS air-pouch model at 12.5 mg/Kg by oral administration; format: functional; procedure, shortened: as §3
Rattus norvegicus [37] = test: The compound was tested for PGE-2 generation on CMC-LPS air-pouch model at 12.5 mg/Kg by oral administration; format: functional, organism-based; procedure, shortened: as §7
Rattus norvegicus [38] = species: Rattus norvegicus; test: In vitro inhibitory activity against IL-1 generation by using rat exudated macrophages; format: functional
Procedure, shortened: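 Fisher rat peritoneal exudate cells collected 4 days after i.p. 2.5% glycogen. Cells adhered 1.5 h at 37 °C in 1% normal rat serum. Adherent macrophages stimulated with LPS 1 ng/mL for 4 h ± compound. Intracellular IL-1 read by LAF assay against a recombinant human IL-1α curve. IC50 by least squares; mean of duplicates.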

Rattus norvegicus [39] = test: Compound was evaluated in vivo for the percent inhibition of IL-1 generation in rat CMC-LPS air pouch model at 100 uM concentration; format: functional; procedure, shortened: as §4
Homo sapiens = species: Homo sapiens; test: In vitro inhibitory activity against IL-1 generation by using human monocyte; format: functional
Procedure, shortened: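 Healthy-donor peripheral mononuclear cells, adhered 1.5 h in RPMI 1640 with 10% heat-inactivated autologous serum. Adherent monocytes then stimulated with LPS 1 μg/mL for 16–18 h in 1% autologous serum with 0.1% ethanol, ± drug. Extra- plus intracellular IL-1 read by LAF assay against a recombinant human IL-1β curve. IC50 by least squares; mean of ≥2 experiments.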

CCc1cccc2c(/C=C(/C)C(=O)O)cc(OC)c(O)c12
inhibition in vivo at 12.5 mg/kg (Rattus norvegicus [1]): 35%
inhibition in vivo at 50 mg/kg (Rattus norvegicus [2]): 38.8%
inhibition in vivo at 50 mg/kg (Rattus norvegicus [3]): 49%
Wet weight (Rattus norvegicus [4]): 1.93 g
Inhibition (Rattus norvegicus [5]): 94% and 91%
inhibition in vivo at 25 mg/kg (Rattus norvegicus [6]): 43%
inhibition in vivo at 50 mg/kg (Rattus norvegicus [7]): 68%
Wet weight (Rattus norvegicus [8]): 1.25 g
Swelling (Rattus norvegicus [9]): 36.4%
inhibition in vivo at 100 mg/kg (Rattus norvegicus [10]): 91%
Swelling (Rattus norvegicus [11]): 26.8%
inhibition in vivo at 25 mg/kg (Rattus norvegicus [12]): 40%
Concentration (Rattus norvegicus [13]): 1290 U/mL
Swelling (Rattus norvegicus [14]): 44.1%
inhibition in vivo at 12.5 mg/kg (Rattus norvegicus [15]): < 25%
inhibition in vivo at 200 mg/kg (Rattus norvegicus [16]): 91%
Concentration (Rattus norvegicus [17]): 5.2 ng/mL
inhibition in vivo at 200 mg/kg (Rattus norvegicus [18]): 87%
Concentration (Rattus norvegicus [19]): 0.8 ng/mL
Concentration (Rattus norvegicus [20]): 1030 U/mL
inhibition in vivo at 50 mg/kg (Rattus norvegicus [21]): 65%
Wet weight (Rattus norvegicus [22]): 1.16 g
inhibition in vivo at 25 mg/kg (Rattus norvegicus [23]): 34.1%
inhibition in vivo at 12.5 mg/kg (Rattus norvegicus [24]): 20.1%
Wet weight (Rattus norvegicus [25]): 1.61 g
Swelling (Rattus norvegicus [26]): 33.8%
Wet weight (Rattus norvegicus [27]): 1.49 g
inhibition in vivo at 100 mg/kg (Rattus norvegicus [28]): 76%
inhibition in vivo at 100 mg/kg (Rattus norvegicus [29]): 51.4%
Concentration (Rattus norvegicus [30]): 2.9 ng/mL
inhibition in vivo at 200 mg/kg (Rattus norvegicus [31]): 90%
inhibition in vivo at 50 mg/kg (Rattus norvegicus [32]): 65%
inhibition in vivo at 100 mg/kg (Rattus norvegicus [33]): 84%
Concentration (Rattus norvegicus [34]): 0.9 ng/mL
inhibition in vivo at 25 mg/kg (Rattus norvegicus [35]): 37%
inhibition in vivo at 12.5 mg/kg (Rattus norvegicus [36]): < 25%
Concentration (Rattus norvegicus [37]): 5.9 ng/mL

CCc1cccc2c(/C=C/C(=O)O)cc(Cl)c(O)c12
IC50 (Rattus norvegicus [38]): 6 µM
Inhibition (Rattus norvegicus [39]): <25%
IC50 (Homo sapiens): 5.4 µM
